According to ChEMBL document CHEMBL3085681, “Synthesis of novel 1,2,3-triazole based benzoxazolinones: their TNF-α based molecular docking with in-vivo anti-inflammatory, antinociceptive activities and ulcerogenic risk evaluation” (Eur J Med Chem, 2013):
The source made the active and inactive calls. The rule behind the calls is not given here.

What was measured:
Rattus norvegicus [1] = experiment: Antinociceptive activity in albino Wistar rat assessed as thermal-stimulus induced tail flick latency at 0.05 mmol/kg, po after 60 mins (reference value: 2.54 +/- 0.05 mins); type: functional
Rattus norvegicus [2] = experiment: Ulcerogenicity in albino Wistar rat assessed as gastric superficial mucosal damage at 0.15 mmol/kg, po by hematoxylin and eosin staining-based assay; type: toxicity, organism-based, Stomach; details: in vivo
[3] = target: T1, Prostaglandin G/H synthase 2 (Homo sapiens, UniProt P35354); experiment: Inhibition of human recombinant COX2 expressed in insect cell expression system using TMPD and arachidonic acid as substrate incubated for 1 min prior to substrate addition by spectrophotometry
T1 sequence (P35354 whole entry): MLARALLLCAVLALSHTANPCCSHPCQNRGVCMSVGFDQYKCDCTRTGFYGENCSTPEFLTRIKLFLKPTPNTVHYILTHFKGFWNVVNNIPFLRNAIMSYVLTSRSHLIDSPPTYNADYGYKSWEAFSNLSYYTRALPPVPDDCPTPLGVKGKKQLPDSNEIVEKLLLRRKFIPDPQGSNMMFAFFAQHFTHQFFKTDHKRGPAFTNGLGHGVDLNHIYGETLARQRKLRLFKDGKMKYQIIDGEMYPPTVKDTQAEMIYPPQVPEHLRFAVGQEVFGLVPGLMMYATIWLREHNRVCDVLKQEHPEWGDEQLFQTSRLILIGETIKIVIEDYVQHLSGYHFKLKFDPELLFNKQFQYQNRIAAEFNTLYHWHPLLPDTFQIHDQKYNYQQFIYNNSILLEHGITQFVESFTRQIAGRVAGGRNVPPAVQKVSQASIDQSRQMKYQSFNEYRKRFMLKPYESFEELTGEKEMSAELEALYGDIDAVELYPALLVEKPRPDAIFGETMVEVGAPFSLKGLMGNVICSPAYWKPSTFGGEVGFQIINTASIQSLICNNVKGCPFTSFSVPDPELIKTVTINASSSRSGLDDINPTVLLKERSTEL

[4] = target: Prostaglandin G/H synthase 1 (Homo sapiens, UniProt P23219); experiment: Inhibition of COX1 (unknown origin)
Rattus norvegicus [5] = experiment: Ulcerogenicity in albino Wistar rat assessed as gastric surface epithelial damage at 0.15 mmol/kg, po by hematoxylin and eosin staining-based assay; type: toxicity, organism-based, Stomach; details: in vivo
Rattus norvegicus [6] = experiment: Ulcerogenicity in albino Wistar rat assessed as gastric deep mucosal damage at 0.15 mmol/kg, po by hematoxylin and eosin staining-based assay; type: toxicity, organism-based, Stomach; details: in vivo
Rattus norvegicus [7] = experiment: Antinociceptive activity in albino Wistar rat assessed as thermal-stimulus induced tail flick latency at 0.05 mmol/kg, po after 120 mins (reference value: 2.38 +/- 0.11 mins); type: functional
Rattus norvegicus [8] = experiment: Ulcerogenicity in albino Wistar rat assessed as gastric muscular layer damage at 0.15 mmol/kg, po by hematoxylin and eosin staining-based assay; type: toxicity, organism-based, Stomach; details: in vivo
Homo sapiens = organism: Homo sapiens; experiment: Selectivity index, ratio of IC50 for COX1 (unknown origin) to IC50 for human recombinant COX2
Rattus norvegicus [9] = experiment: Antinociceptive activity in albino Wistar rat assessed as thermal-stimulus induced tail flick latency at 0.05 mmol/kg, po after 30 mins (reference value: 2.22 +/- 0.20 mins); type: functional
Rattus norvegicus [10] = experiment: Antiinflammatory activity in albino Wistar rat assessed as inhibition of carrageenan-induced hind paw edema at 0.05 mmol/kg, po administered 1 hr prior to carrageenan challenge by plethysmometric analysis; type: functional, organism-based; details: TDE = time-dependent effect
Summary of the method: (§1)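 Oedema raised by s.c. injection of 0.1 ml of freshly prepared 1% carrageenan in saline into the right hind paw. Test agents given orally at 0.05 mmol/kg, 1 h before carrageenan; saline vehicle control. Paw volume read by plethysmometer at 3 h and 5 h.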

Rattus norvegicus [11] = experiment: Antiinflammatory activity in albino Wistar rat assessed as inhibition of carrageenan-induced hind paw edema at 0.05 mmol/kg, po administered 1 hr prior to carrageenan challenge measured after 5 hrs by plethysmometric analysis relative to control; type: functional; summary of the method: as §1
Rattus norvegicus [12] = experiment: Antiinflammatory activity in albino Wistar rat assessed as inhibition of carrageenan-induced hind paw edema at 0.05 mmol/kg, po administered 1 hr prior to carrageenan challenge measured after 3 hrs by plethysmometric analysis relative to control; type: functional; summary of the method: as §1
Mus musculus = experiment: Antinociceptive activity in mouse assessed as inhibition of acetic acid-induced writhing at 0.05 mmol/kg, po administered 30 mins prior to acetic acid-challenge measured after 20 mins relative to control; type: functional
Summary of the method: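 Writhing in mice by the Koster method. Six animals per group, compound given orally at 0.05 mmol/kg 30 min before i.p. 0.6% (v/v) acetic acid (80 mg/kg). Total writhes counted over 20 min after acetic acid injection.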

[13] = Antiinflammatory activity in macrophages (unknown origin) assessed as inhibition of TNF-alpha secretion incubated for 2 hrs by ELISA relative to control; type: functional, Macrophage
Summary of the method: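 Macrophages grown in RPMI 1640 with 10% FBS, glutamine and penicillin/streptomycin, plated at 2 × 10^6 cells/mL. Pre-treated with cytochalasin D (2.5 µM per 10^6 cells) for 30 min, kept on throughout. Cells exposed to varying compound concentrations. TNF-α in supernatants measured by sandwich ELISA with TMB read at 450 nm, quantified against the kit standard.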

Sequence of Prostaglandin G/H synthase 1 (P23219 whole entry): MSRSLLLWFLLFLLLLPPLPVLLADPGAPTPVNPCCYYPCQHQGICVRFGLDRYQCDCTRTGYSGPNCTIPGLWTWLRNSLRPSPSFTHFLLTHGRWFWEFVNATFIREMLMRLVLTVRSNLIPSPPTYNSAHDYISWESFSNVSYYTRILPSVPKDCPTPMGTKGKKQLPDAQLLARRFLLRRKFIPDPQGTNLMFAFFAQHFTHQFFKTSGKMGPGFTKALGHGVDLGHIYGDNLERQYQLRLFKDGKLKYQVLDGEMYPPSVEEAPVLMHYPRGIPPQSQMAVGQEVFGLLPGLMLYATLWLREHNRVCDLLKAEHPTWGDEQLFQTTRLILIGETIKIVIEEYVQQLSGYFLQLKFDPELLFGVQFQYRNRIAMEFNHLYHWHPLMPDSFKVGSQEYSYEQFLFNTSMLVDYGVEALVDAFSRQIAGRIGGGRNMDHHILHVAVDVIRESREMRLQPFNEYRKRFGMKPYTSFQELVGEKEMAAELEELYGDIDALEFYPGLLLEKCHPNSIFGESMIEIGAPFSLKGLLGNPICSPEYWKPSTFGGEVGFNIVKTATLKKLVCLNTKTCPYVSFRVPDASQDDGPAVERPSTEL

Structure (SMILES) | IC50 [3] [µM] | IC50 [4] [µM] | Ratio IC50 (Homo sapiens) | Time (Rattus norvegicus [1]) [min] | Activity (Rattus norvegicus [2]) | Activity (Rattus norvegicus [5]) | Activity (Rattus norvegicus [6]) | Time (Rattus norvegicus [7]) [min] | Activity (Rattus norvegicus [8]) | Time (Rattus norvegicus [9]) [min] | inhibition (Rattus norvegicus [10]) | inhibition in vivo at 50 µmol/kg (Rattus norvegicus [11]) [%] | inhibition in vivo at 50 µmol/kg (Rattus norvegicus [12]) [%] | inhibition (Rattus norvegicus [11]) | inhibition (Rattus norvegicus [12]) | inhibition in vivo at 50 µmol/kg (Mus musculus) [%] | inhibition (INH) [13] [%]
O=c1oc2ccc(Cl)cc2n1Cc1cn(-c2ccc(Cl)cc2)nn1 | 2.7 | 111 | 41.2 |  | Non-toxic | Non-toxic | Non-toxic |  | Non-toxic |  |  | 65.1 | 67.4 |  |  |  | 
CCOc1ccc(-n2cc(Cn3c(=O)oc4ccccc43)nn2)cc1 |  |  |  |  |  |  |  |  |  |  |  |  |  | Active | Active |  | 
O=c1oc2ccccc2n1Cc1cn(-c2cccnc2)nn1 |  |  |  |  |  |  |  |  |  |  |  |  |  | Active | Active |  | 
Cc1ccc2oc(=O)n(Cc3cn(-c4ccc(Br)cc4)nn3)c2c1 | 2.78 | 188 | 67.7 | 2.74 | Non-toxic | Non-toxic | Non-toxic | 2.88 | Non-toxic | 2.62 | tde | 74.8 | 73.2 |  |  | 41.8 | 50.95
COc1ccc2c(c1)c(CC(=O)O)c(C)n2C(=O)c1ccc(Cl)cc1 [INDOMETHACIN] |  |  |  | 3.68 | Toxic | Toxic | Toxic | 3.54 | Toxic | 3.12 |  | 82.2 | 79.1 |  |  | 44.7 | 64.01
O=c1oc2ccccc2n1Cc1cn(-c2cccc([N+](=O)[O-])c2)nn1 |  |  |  |  |  |  |  |  |  |  |  |  |  | inactive | inactive |  | 
COc1ccc(-n2cc(Cn3c(=O)oc4ccccc43)nn2)cc1 |  |  |  |  |  |  |  |  |  |  |  |  |  | Active | Active |  | 

Continued, in another order:

IC50 [3] [µM] | IC50 [4] [µM] | Ratio IC50 (Homo sapiens) | Structure (SMILES) | Time (Rattus norvegicus [1]) [min] | Activity (Rattus norvegicus [2]) | Activity (Rattus norvegicus [5]) | Activity (Rattus norvegicus [6]) | Time (Rattus norvegicus [7]) [min] | Activity (Rattus norvegicus [8]) | Time (Rattus norvegicus [9]) [min] | inhibition (Rattus norvegicus [10]) | inhibition in vivo at 50 µmol/kg (Rattus norvegicus [11]) [%] | inhibition in vivo at 50 µmol/kg (Rattus norvegicus [12]) [%] | inhibition (Rattus norvegicus [11]) | inhibition (Rattus norvegicus [12]) | inhibition in vivo at 50 µmol/kg (Mus musculus) [%] | inhibition (INH) [13] [%]
3.1 | 138 | 44.6 | O=c1oc2ccc(Cl)cc2n1Cc1cn(-c2ccccc2F)nn1 | 2.78 | Non-toxic | Non-toxic | Non-toxic | 2.64 | Non-toxic | 2.88 |  |  |  |  |  |  | 
3.6 | 207 | 57.6 | Cc1ccc2c(c1)oc(=O)n2Cc1cn(-c2ccccc2Cl)nn1 | 2.44 | Non-toxic | Non-toxic | Non-toxic | 2.56 | Non-toxic | 2.18 | tde | 72.9 | 71.8 |  |  |  | 
5.6 | 389 | 69.5 | Cc1ccc2c(c1)oc(=O)n2Cc1cn(-c2ccc(Cl)cc2)nn1 | 3.22 | Non-toxic | Non-toxic | Non-toxic | 3.34 | Non-toxic | 3.08 |  | 76.7 | 74 |  |  |  | 
2.4 | 175 | 72.8 | Cc1ccc2c(c1)oc(=O)n2Cc1cn(-c2ccc(F)cc2)nn1 | 3.24 | Non-toxic | Non-toxic | Non-toxic | 3.36 | Non-toxic | 3.1 |  | 80.6 | 81.4 |  |  |  | 
